Test results: ChEMBL document CHEMBL5724801, “EUbOPEN Chemogenomics Library - Multiplex” (2024)
Values joined by “and” are separate entries in the source; they are usually repeats but may differ in a detail not shown here. Equal values may be shown once.

Tested on: HEK-293T
Assay: Multiplex assay against HEK293T
Assay type: toxicity, cell-based
Settings: human
In short: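 Values for tubulin, mitochondrial-mass and membrane-permeability phenotypes are per cents of cells with healthy nuclei. These cells were identified by CellPathfinder machine-learning gating of live cells that had been stained at seeding with Hoechst33342, BioTracker Green Microtubule Cytoskeleton Dye, MitoTracker Red and Annexin V Alexa Fluor 680 and imaged on a CQ1 microscope at 37°C and 5% CO2 after compound addition. The gating first set Hoechst high-intensity objects apart from normal cells, then split normal cells into healthy, pyknosed or fragmented nuclei, and pyknosed cells into mitotic or apoptotic.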

[1] = 12 h, 1 µM, compound concentration 1 uM
[2] = 12 h, 10 µM, compound concentration 10 uM
[3] = 24 h, 1 µM, compound concentration 1 uM
[4] = 24 h, 10 µM, compound concentration 10 uM
[5] = 48 h, 1 µM, compound concentration 1 uM
[6] = 48 h, 10 µM, compound concentration 10 uM

SMILES: Nc1nc(-c2ccco2)c2cnn(Cc3ccccc3F)c2n1
- Population Apoptotic (%) [1]: 37% and 36%
- Population Fragmented Nuclei (%) [1]: 6% and 5%
- Population Healthy Nuclei (%) [1]: 76% and 81%
- Population Hoechst High Intensity Objects (%) [1]: 9% and 11%
- Population Membrane Permeable-Phenotype (%) [1]: 0%
- Population Mitochondria Different-Phenotype (%) [1]: 58% and 64%
- Population Mitotic Cells (%) [1]: 62% and 63%
- Population Normal (%) [1]: 90% and 88%
- Population Pyknosed Nuclei (%) [1]: 16% and 13%
- Population Tubulin-Different-Phenotype (%) [1]: 41% and 23%
- Total Cell Count [1]: 300 and 404
- Population Apoptotic (%) [2]: 33% and 40%
- Population Fragmented Nuclei (%) [2]: 7% and 6%
- Population Healthy Nuclei (%) [2]: 73% and 76%
- Population Hoechst High Intensity Objects (%) [2]: 8% and 12%
- Population Membrane Permeable-Phenotype (%) [2]: 0%
- Population Mitochondria Different-Phenotype (%) [2]: 61% and 68%
- Population Mitotic Cells (%) [2]: 66% and 60%
- Population Normal (%) [2]: 91% and 87%
- Population Pyknosed Nuclei (%) [2]: 19% and 17%
- Population Tubulin-Different-Phenotype (%) [2]: 43% and 26%
- Total Cell Count [2]: 306 and 265
- Population Apoptotic (%) [3]: 30% and 28%
- Population Fragmented Nuclei (%) [3]: 7% and 9%
- Population Healthy Nuclei (%) [3]: 77% and 81%
- Population Hoechst High Intensity Objects (%) [3]: 7% and 5%
- Population Membrane Permeable-Phenotype (%) [3]: 0%
- Population Mitochondria Different-Phenotype (%) [3]: 36% and 46%
- Population Mitotic Cells (%) [3]: 69% and 71%
- Population Normal (%) [3]: 92% and 94%
- Population Pyknosed Nuclei (%) [3]: 15% and 9%
- Population Tubulin-Different-Phenotype (%) [3]: 26% and 17%
- Total Cell Count [3]: 396 and 514
- Population Apoptotic (%) [4]: 38% and 35%
- Population Fragmented Nuclei (%) [4]: 11%
- Population Healthy Nuclei (%) [4]: 67%
- Population Hoechst High Intensity Objects (%) [4]: 6% and 10%
- Population Membrane Permeable-Phenotype (%) [4]: 2% and 0%
- Population Mitochondria Different-Phenotype (%) [4]: 52% and 59%
- Population Mitotic Cells (%) [4]: 61% and 64%
- Population Normal (%) [4]: 93% and 89%
- Population Pyknosed Nuclei (%) [4]: 21%
- Population Tubulin-Different-Phenotype (%) [4]: 31% and 23%
- Total Cell Count [4]: 334 and 328
- Population Apoptotic (%) [5]: 32% and 28%
- Population Fragmented Nuclei (%) [5]: 12% and 14%
- Population Healthy Nuclei (%) [5]: 75% and 78%
- Population Hoechst High Intensity Objects (%) [5]: 3% and 4%
- Population Membrane Permeable-Phenotype (%) [5]: 1%
- Population Mitochondria Different-Phenotype (%) [5]: 31% and 21%
- Population Mitotic Cells (%) [5]: 67% and 71%
- Population Normal (%) [5]: 96% and 95%
- Population Pyknosed Nuclei (%) [5]: 12% and 7%
- Population Tubulin-Different-Phenotype (%) [5]: 18% and 14%
- Total Cell Count [5]: 641 and 769
- Population Apoptotic (%) [6]: 36% and 28%
- Population Fragmented Nuclei (%) [6]: 16% and 13%
- Population Healthy Nuclei (%) [6]: 73% and 74%
- Population Hoechst High Intensity Objects (%) [6]: 7%
- Population Membrane Permeable-Phenotype (%) [6]: 0%
- Population Mitochondria Different-Phenotype (%) [6]: 42% and 43%
- Population Mitotic Cells (%) [6]: 63% and 71%
- Population Normal (%) [6]: 92%
- Population Pyknosed Nuclei (%) [6]: 9% and 12%
- Population Tubulin-Different-Phenotype (%) [6]: 19% and 15%
- Total Cell Count [6]: 412 and 398

SMILES: Cc1cccc(NC(=O)CN2CCC(c3ccccn3)CC2)c1.Cl.Cl
- Population Apoptotic (%) [1]: 34% and 46%
- Population Fragmented Nuclei (%) [1]: 7% and 5%
- Population Healthy Nuclei (%) [1]: 76% and 82%
- Population Hoechst High Intensity Objects (%) [1]: 5% and 3%
- Population Membrane Permeable-Phenotype (%) [1]: 0%
- Population Mitochondria Different-Phenotype (%) [1]: 54%
- Population Mitotic Cells (%) [1]: 65% and 53%
- Population Normal (%) [1]: 94% and 96%
- Population Pyknosed Nuclei (%) [1]: 15% and 11%
- Population Tubulin-Different-Phenotype (%) [1]: 33% and 22%
- Total Cell Count [1]: 348 and 277
- Population Apoptotic (%) [2]: 61% and 43%
- Population Fragmented Nuclei (%) [2]: 6% and 10%
- Population Healthy Nuclei (%) [2]: 71% and 70%
- Population Hoechst High Intensity Objects (%) [2]: 9% and 14%
- Population Membrane Permeable-Phenotype (%) [2]: 0%
- Population Mitochondria Different-Phenotype (%) [2]: 63% and 79%
- Population Mitotic Cells (%) [2]: 38% and 56%
- Population Normal (%) [2]: 90% and 85%
- Population Pyknosed Nuclei (%) [2]: 21% and 18%
- Population Tubulin-Different-Phenotype (%) [2]: 50% and 35%
- Total Cell Count [2]: 291 and 273
- Population Apoptotic (%) [3]: 32% and 45%
- Population Fragmented Nuclei (%) [3]: 8% and 10%
- Population Healthy Nuclei (%) [3]: 81% and 79%
- Population Hoechst High Intensity Objects (%) [3]: 3% and 4%
- Population Membrane Permeable-Phenotype (%) [3]: 0%
- Population Mitochondria Different-Phenotype (%) [3]: 30% and 44%
- Population Mitotic Cells (%) [3]: 67% and 54%
- Population Normal (%) [3]: 96% and 95%
- Population Pyknosed Nuclei (%) [3]: 9% and 10%
- Population Tubulin-Different-Phenotype (%) [3]: 22% and 18%
- Total Cell Count [3]: 451 and 339
- Population Apoptotic (%) [4]: 59% and 50%
- Population Fragmented Nuclei (%) [4]: 8% and 11%
- Population Healthy Nuclei (%) [4]: 74% and 75%
- Population Hoechst High Intensity Objects (%) [4]: 7%
- Population Membrane Permeable-Phenotype (%) [4]: 0%
- Population Mitochondria Different-Phenotype (%) [4]: 60% and 64%
- Population Mitotic Cells (%) [4]: 40% and 50%
- Population Normal (%) [4]: 92%
- Population Pyknosed Nuclei (%) [4]: 17% and 13%
- Population Tubulin-Different-Phenotype (%) [4]: 38% and 26%
- Total Cell Count [4]: 350 and 348
- Population Apoptotic (%) [5]: 30% and 46%
- Population Fragmented Nuclei (%) [5]: 13% and 8%
- Population Healthy Nuclei (%) [5]: 76% and 83%
- Population Hoechst High Intensity Objects (%) [5]: 2% and 4%
- Population Membrane Permeable-Phenotype (%) [5]: 0%
- Population Mitochondria Different-Phenotype (%) [5]: 25% and 24%
- Population Mitotic Cells (%) [5]: 69% and 53%
- Population Normal (%) [5]: 97% and 95%
- Population Pyknosed Nuclei (%) [5]: 9% and 8%
- Population Tubulin-Different-Phenotype (%) [5]: 21% and 13%
- Total Cell Count [5]: 688 and 524
- Population Apoptotic (%) [6]: 46% and 48%
- Population Fragmented Nuclei (%) [6]: 13% and 16%
- Population Healthy Nuclei (%) [6]: 75% and 76%
- Population Hoechst High Intensity Objects (%) [6]: 4% and 2%
- Population Membrane Permeable-Phenotype (%) [6]: 0%
- Population Mitochondria Different-Phenotype (%) [6]: 45% and 37%
- Population Mitotic Cells (%) [6]: 53% and 51%
- Population Normal (%) [6]: 95% and 97%
- Population Pyknosed Nuclei (%) [6]: 10% and 7%
- Population Tubulin-Different-Phenotype (%) [6]: 26% and 20%
- Total Cell Count [6]: 515 and 544
